From the EternaBench riboswitch data

System: MS2 coat protein
Experiment: apparent Kd, MS2 coat protein; higher = weaker binding; RNA-MaP array; FMN 200 µM where present
In short: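 Designs on Illumina sequencing-chip clusters, transcribed by stalled E. coli RNA polymerase, were exposed to SNAP-549-labelled MS2 coat protein in doubling steps from 0.7 or 1.5 nM up to 3 µM, without and then with constant ligand. The buffer held 100 mM Tris-HCl pH 7.5, 80 mM KCl, 4 mM MgCl2, BSA, DTT, yeast tRNA and Tween-20. Apparent Kd values are medians of filtered per-cluster binding-curve fits to green signal normalised to red-channel RNA signal and control-cluster median Fmax.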

[1] = designed as: ON switch for flavin mononucleotide, no ligand
[2] = ligand present: flavin mononucleotide, designed as: ON switch for flavin mononucleotide
[3] = designed as: OFF switch for flavin mononucleotide, no ligand
[4] = ligand present: flavin mononucleotide, designed as: OFF switch for flavin mononucleotide

Sequence | apparent Kd [1] [nM] | apparent Kd [2] [nM] | apparent Kd [3] [nM] | apparent Kd [4] [nM]
CGUAACUGCAUAGGAUAUUGAUACAUGAGGAUCACCCAUGUUUUUGGGAUUAGUAAUAUAUUAAGCAAGAAGGAUGGAGUUACG | 74.2 | 39.9 |  | 
CGUAUGUCAGGAUAUGCGUAUGCCGCCCAGGACAGGCGGCAGCAGAAGGGACAUGAGGAUCACCCAUGUUCGGG |  |  | 68.3 | 59.5
CGUCAUUACUCAGGAUAUGCAUCAUACUUGAGGGCAGAAGGGAGUACAUGAGGAUCACCCAUGUACUAUGGGUGCCUAAGAGGU |  |  | 18.7 | 101
CGUCCGUGGGUAGUGAUCGUACAUGAGGAUCACCCAUGUGAGAAGGAUAUGCAUGCACGCGGACAGCAGAAGGUCUCACAACAA |  |  | 133 | 429
CGUCUAUGCCAGAAGGCAUGAAACAUGAGGAUCACCCAUGUCAAAGACAUGAGGAUAUGGCAUAGACGAAAAGUGCGAAAGCAC | 4.32 | 3.27 |  | 
CGUGCACAUGAGGAUCACCCAUGUCGUCGCGAUCAAGGAUAUGAAAGCAGCGUUAUGUUAUCAGAAGGUGAACCUC | 28.1 | 21.9 |  | 
CGUGCGUAUGUGAGGAUAUGCUGGUCCUUGGAUCGGCAGAAGGCACAUGAGGAUCACCCAUGUGGUGUCGUUCU |  |  | 172 | 23.1
CGUGUGUGAACAGGAUAUUGGAACGUACCUCGCCACAUGAGGAUCACCCAUGUCGUUGCUCACGCCAAGAAGGGUUUACGCCUA | 248 | 226 |  | 
CGUUCAGAGAACGAUACGAAUGGACAUGAGGAUCACCCAUGUAGAAGGACAGGAGAAUAACGACUGUAGGAUAUACAUUUAGUG |  |  | 41.3 | 76
CUAAAUCAUGUAGGAUAUGCAUGGCGAAGCUACGCAGAAGGACAUGAGGAUCACCCAUGUCUGUCCGUCUGCGUACAGACGGAC |  |  | 20.4 | 115
CUAACACAUGAGGAUCACCCAUGUUAGGAUAUUAGUACUAUUUACCACAUAAUGGCACUGAGAAGGAGCGGGUA |  |  | 29.3 | 31.3
CUAGUAUAUCAGGAUAUGAUAAUGUGUAGUAUAUCAGAAGGGAUGACAUGAGGAUCACCCAUGUUAAGGGAUGA |  |  | 58.1 | 118
CUAUACAUAUCAGGAUAUCAUCGCGUGGAUUAACCCUGUGAUUACAUGAGGAUCACCCAUGUGCUUGAGAAGGGAUUACUAUUU |  |  | 33.7 | 152
CUAUCUUGCAAGGAUAUGCAAUUUAUUAUUUAUGCAGAAGGUGCUACAUGAGGAUCACCCAUGUUUCUGGGUUU |  |  | 134 | 257
CUAUGAGCGAUAGGAUAUACUGAGAUUGAGUGGGUAGAAGGAUCGAUAGUGUAGAAGACAUGAGGAUCACCCAUGUUACGGGCC | 188 | 186 |  | 
CUAUGCGGAAUAGGAUAUUCGCUCAUGAGGAUAGAAGAAGGGUUACAUGAGGAUCACCCAUGUAUGCACAUGAGGAUCCCUUAG |  |  | 134 | 150
CUAUUUAGUGCCUCAUGUACAUGAGGAUCACCCAUGUUAACUUAGGAUAUAUUUAUAUUGAUAGAGUAGAAGGAAGUACUAUUG |  |  | 70.2 | 61
CUCACGUUAGUAGGAUAUCCGACAUGAGGAUCACCCAUGUCACUACGCCUCAAGGGAAGGUGUAAGGAGAAGGGCUGAUAAAUA | 178 | 88.3 |  | 
CUCAGACAUGAGGAUCACCCAUGUGAGGAUAUGAUGCAGCAGUGGUCUACGCUGUGCAUCAGAAGGCACAUGUG |  |  | 36.5 | 12.5
CUCAUGUCAGGAUAUCGUGCAGCUACCGAAAGGUAGCUGCACGAGAAGGGACAUGAGGAUCACCCAUGUAUGAA |  |  | 22.2 | 18.4
CUCAUGUGAGGAUAUCAGUAGUAAAAAAAUAAAAUUACUACUGAGAAGGCACAUGAGGAUCACCCAUGUACCUU |  |  | 70.7 | 72
CUCCGGCGUGUAGGAUAUGGAUCCGAUUAGGAUCCAGAAGGACAUGAGGAUCACCCAUGUACAUGUAAACAGUCAUCACCGGAA |  |  | 7.61 | 18.8
CUCCGGCGUGUAGGAUAUGGAUCCGAUUAGGAUCCAGAAGGACAUGAGGAUCACCCAUGUACAUGUAAACAGUCAUCACCGGAG |  |  | 6.24 | 6.99
CUCGAGUGAGGAUAUUGAAUCGGCGGCUGACCGCACGAGCUCGAGAAGGCACAUGAGGAUCACCCAUGUGGGUC |  |  | 15.2 | 27.3
CUCUUGUAAGGAUAUGACUACAUAAAAAAAAAAAAAUGUAGUCAGAAGGUACAUGAGGAUCACCCAUGUACAAA |  |  | 22.7 | 25.6
CUGAGCAAUGUAGGAUAUCGACUGGAUAACAGUCGAGAAGGACAUGAGGAUCACCCAUGUCAAUGAGUGAAUAAUAAAGCUCAG |  |  | 20.4 | 118
CUGAUGUUAGGAUAUCAGGCUGCGCGCGAAGGCGGACGGCAUGAGAAGGAACAUGAGGAUCACCCAUGUGACGA |  |  | 32.6 | 103
CUGAUGUUAGGAUAUCAGGCUGUGCACGAAGACGGGCGGCAUGAGAAGGAACAUGAGGAUCACCCAUGUGACGG |  |  | 36.3 | 77.6
